Key:
[1] = Cytotoxicity against mouse P388D1 cells after 24 hrs by ATPLite assay; assay type: functional, cell-based; conditions: P388D1, 24 h
Outline: (§1)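 Cells grown in appropriate medium were exposed to test compounds at five concentrations for 24 h (5% CO2). Viability was read as cellular ATP by ATPLite luciferase luminescence and quantified against an ATP standard curve. Samples were run in triplicate, and IC50 was calculated from the concentration series.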

MCF7 = assay: Cytotoxicity against human MCF7 cells after 24 hrs by ATPLite assay; assay type: functional, cell-based; conditions: MCF7, 24 h; outline: as §1
HepG2 = assay: Cytotoxicity against human HepG2 cells after 24 hrs by ATPLite assay; assay type: functional, cell-based; conditions: HepG2, 24 h; outline: as §1
PC-3 = assay: Cytotoxicity against human PC3 cells after 24 hrs by ATPLite assay; assay type: functional, cell-based; conditions: PC-3, 24 h; outline: as §1
Caco-2 = assay: Cytotoxicity against human Caco-2 cells after 24 hrs by ATPLite assay; assay type: functional, cell-based; conditions: Caco-2, 24 h; outline: as §1
NIH3T3 [2] = assay: Inhibition of PGE2 production in calcium ionophore […] stimulated mouse 3T3 cells after 3 hrs; assay type: functional, cell-based; conditions: NIH3T3, 3 h
Outline: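 3T3 cells in DMEM with 10% FBS were seeded at 2 × 10^5 cells/mL, held ~20 h at 37 °C and 5% CO2, then given test substance (DMSO stock, 10 mg/mL) for 3 h. […] (5 mM DMSO stock) was added for 20 min. Supernatant PGE2 was measured by EIA, in triplicate, as % inhibition versus solvent-treated stimulated cells.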

NIH3T3 [3] = assay: Cytotoxicity against mouse 3T3 cells after 3 hrs by ATPLite assay; assay type: cell-based; conditions: NIH3T3, 3 h

Compound	IC50 [1]	IC50 (MCF7)	IC50 (HepG2)	IC50 (PC-3)	IC50 (Caco-2)	IC50 (NIH3T3 [2])	IC50 (NIH3T3 [3])
COc1cc(/C=C/C(=O)CC(=O)/C=C/c2ccc(O)c(OC)c2)ccc1O [CURCUMIN]	75.7 µM	51.5 µM	43.8 µM	22.7 µM	48.6 µM	–	–
COc1ccc(C/C=C/CCCCc2ccc(O)cc2)cc1	117 µM	56.9 µM	40.6 µM	23.6 µM	44.8 µM	34 µM	52.8 µM

— ChEMBL document CHEMBL1157090, “Diarylheptanoid from Pleuranthodium racemigerum with in vitro prostaglandin E(2) inhibitory and cytotoxic activity” (J Nat Prod, 2010)
